According to ChEMBL document CHEMBL5712906, “Discovery of a novel long noncoding RNA overlapping the LCK gene that regulates prostate cancer cell growth” (2019):
Calls of active or inactive are those of the source. No cut-off for these calls is given here.

What was measured:
[1] = target: Histone acetyltransferase p300 (Homo sapiens) (UniProt Q09472); test: Inhibition of p300 in human LNCaP C4-2 cells assessed as reduction in R1881-induced increase in PSA expression at 0.3 uM measured after 24 hrs by qPCR analysis; type: cell-based
Chain of Histone acetyltransferase p300 (Homo sapiens) (Q09472 whole entry): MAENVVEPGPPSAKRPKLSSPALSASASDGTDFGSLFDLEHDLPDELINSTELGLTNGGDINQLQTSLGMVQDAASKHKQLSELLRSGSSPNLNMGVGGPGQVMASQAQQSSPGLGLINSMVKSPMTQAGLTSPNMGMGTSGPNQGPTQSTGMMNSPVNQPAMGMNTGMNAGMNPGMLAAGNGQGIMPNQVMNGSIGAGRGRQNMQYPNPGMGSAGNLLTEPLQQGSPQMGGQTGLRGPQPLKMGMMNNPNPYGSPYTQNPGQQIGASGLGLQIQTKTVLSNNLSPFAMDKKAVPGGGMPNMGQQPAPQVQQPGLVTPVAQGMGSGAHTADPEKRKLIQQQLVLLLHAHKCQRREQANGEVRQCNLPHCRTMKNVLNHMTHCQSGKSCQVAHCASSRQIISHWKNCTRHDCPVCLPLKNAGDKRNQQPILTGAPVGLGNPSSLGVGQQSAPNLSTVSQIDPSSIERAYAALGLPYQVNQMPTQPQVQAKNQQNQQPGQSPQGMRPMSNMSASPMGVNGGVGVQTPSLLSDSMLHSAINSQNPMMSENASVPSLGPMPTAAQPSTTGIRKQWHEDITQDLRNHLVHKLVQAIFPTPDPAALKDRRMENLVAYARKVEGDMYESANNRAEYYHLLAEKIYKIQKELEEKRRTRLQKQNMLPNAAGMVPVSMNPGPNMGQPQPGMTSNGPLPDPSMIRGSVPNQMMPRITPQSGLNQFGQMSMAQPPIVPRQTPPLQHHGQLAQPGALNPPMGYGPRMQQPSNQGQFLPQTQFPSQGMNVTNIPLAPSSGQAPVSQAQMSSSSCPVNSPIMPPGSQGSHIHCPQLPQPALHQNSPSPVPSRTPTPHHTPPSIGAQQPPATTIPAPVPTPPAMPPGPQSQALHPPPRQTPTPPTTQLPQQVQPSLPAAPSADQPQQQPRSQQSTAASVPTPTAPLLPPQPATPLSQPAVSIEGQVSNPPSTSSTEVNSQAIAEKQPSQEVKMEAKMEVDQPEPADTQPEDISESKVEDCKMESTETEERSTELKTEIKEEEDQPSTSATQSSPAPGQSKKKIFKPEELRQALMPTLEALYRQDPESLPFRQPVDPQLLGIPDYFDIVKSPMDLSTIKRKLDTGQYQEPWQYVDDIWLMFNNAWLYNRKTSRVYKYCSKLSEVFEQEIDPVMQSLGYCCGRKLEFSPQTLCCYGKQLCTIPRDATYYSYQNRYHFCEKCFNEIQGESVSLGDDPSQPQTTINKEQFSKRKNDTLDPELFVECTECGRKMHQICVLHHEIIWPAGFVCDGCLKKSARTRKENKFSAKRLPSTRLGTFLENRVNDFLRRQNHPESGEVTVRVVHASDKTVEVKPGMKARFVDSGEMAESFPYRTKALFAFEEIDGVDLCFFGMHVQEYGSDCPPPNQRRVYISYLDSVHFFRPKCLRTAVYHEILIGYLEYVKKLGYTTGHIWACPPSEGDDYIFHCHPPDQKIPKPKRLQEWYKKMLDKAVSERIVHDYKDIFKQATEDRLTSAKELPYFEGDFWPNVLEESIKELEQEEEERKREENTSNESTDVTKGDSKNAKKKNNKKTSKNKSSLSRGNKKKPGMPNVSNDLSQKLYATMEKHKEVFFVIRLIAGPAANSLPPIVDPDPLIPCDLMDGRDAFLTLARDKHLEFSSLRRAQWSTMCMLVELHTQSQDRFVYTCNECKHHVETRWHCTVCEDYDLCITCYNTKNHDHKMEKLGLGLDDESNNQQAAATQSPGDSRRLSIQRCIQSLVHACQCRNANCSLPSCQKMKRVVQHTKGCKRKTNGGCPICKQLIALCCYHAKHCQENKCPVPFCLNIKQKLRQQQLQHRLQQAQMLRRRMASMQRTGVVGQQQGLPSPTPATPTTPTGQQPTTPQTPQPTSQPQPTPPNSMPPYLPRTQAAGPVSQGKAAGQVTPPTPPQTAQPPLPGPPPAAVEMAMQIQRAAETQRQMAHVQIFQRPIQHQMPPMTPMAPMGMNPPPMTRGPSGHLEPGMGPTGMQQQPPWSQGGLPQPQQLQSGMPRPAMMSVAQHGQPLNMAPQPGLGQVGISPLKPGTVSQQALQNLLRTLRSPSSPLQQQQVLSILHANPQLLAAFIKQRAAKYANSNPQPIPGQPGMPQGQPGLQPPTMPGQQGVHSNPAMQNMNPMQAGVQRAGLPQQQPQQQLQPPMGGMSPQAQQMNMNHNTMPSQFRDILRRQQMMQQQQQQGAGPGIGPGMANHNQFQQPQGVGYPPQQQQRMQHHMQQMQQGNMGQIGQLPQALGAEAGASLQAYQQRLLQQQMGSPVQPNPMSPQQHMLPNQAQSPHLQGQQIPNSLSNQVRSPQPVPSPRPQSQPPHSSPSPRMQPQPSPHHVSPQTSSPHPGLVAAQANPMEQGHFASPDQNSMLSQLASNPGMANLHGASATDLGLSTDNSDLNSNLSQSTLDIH
In short: (§1)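 Cells seeded 48 h in their usual growth medium, then given 1 nM R1881 with or without 0.3 μM inhibitor. RNA harvested 24 h after treatment; transcripts quantified by qPCR. HULLK measured with two independent LCK primer pairs (exon 13 or 3′UTR). PSA and TMPRSS2 transcripts serve as checks that p300 inhibition worked. n = 3.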

[2] = target: Histone acetyltransferase p300 (Homo sapiens) (UniProt Q09472); test: Inhibition of p300 in human LNCaP cells assessed as reduction in R1881-induced increase in PSA expression at 0.3 uM measured after 24 hrs by qPCR analysis; type: cell-based; in short: as §1
[3] = target: Histone acetyltransferase p300 (Homo sapiens) (UniProt Q09472); test: Inhibition of p300 in human LNCaP cells assessed as reduction in R1881-induced increase in HULLK expression at 0.3 uM measured after 24 hrs by qPCR analysis; type: cell-based; in short: as §1
[4] = target: Histone acetyltransferase p300 (Homo sapiens) (UniProt Q09472); test: Inhibition of p300 in human LNCaP C4-2 cells assessed as reduction in R1881-induced increase in HULLK expression at 0.3 uM measured after 24 hrs by qPCR analysis; type: cell-based; in short: as §1
[5] = target: Histone acetyltransferase p300 (Homo sapiens) (UniProt Q09472); test: Inhibition of p300 in human LNCaP cells assessed as effect on HULLK expression at 0.3 uM measured after 24 hrs by qpCR analysis; type: cell-based; in short: as §1
[6] = target: Histone acetyltransferase p300 (Homo sapiens) (UniProt Q09472); test: Inhibition of p300 in human LNCaP cells assessed as reduction in R1881-induced increase in TMPRSS2 expression at 0.3 uM measured after 24 hrs by qPCR analysis; type: cell-based; in short: as §1
[7] = target: Histone acetyltransferase p300 (Homo sapiens) (UniProt Q09472); test: Inhibition of p300 in human LNCaP C4-2 cells assessed as reduction in R1881-induced increase in TMPRSS2 expression at 0.3 uM measured after 24 hrs by qPCR analysis; type: cell-based; in short: as §1
[8] = target: Histone acetyltransferase p300 (Homo sapiens) (UniProt Q09472); test: Inhibition of p300 in human LNCaP C4-2 cells assessed as effect on HULLK expression at 0.3 uM measured after 24 hrs by qpCR analysis; type: cell-based; in short: as §1
LNCaP = test: Reduction in R1881-induced increase in LCK 3'-UTR expression in human LNCaP cells at 10 uM measured after 24 hrs by qPCR analysis; type: functional, cell-based
In short: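 Cells seeded for 48 h, then exposed to 1 nM R1881 with or without 10 μM enzalutamide. RNA harvested 24 h after treatment. LCK transcript measured by qPCR with primers in the 3′UTR. n = 3.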

inhibition [1] | inhibition [2] | inhibition [3] | inhibition [4] | inhibition [5] | inhibition [6] | inhibition [7] | inhibition [8] | Compound | Activity (LNCaP)
Active | Active | Active | Active | inactive | Active | Active | inactive | CNC(=O)Nc1ccc2c(c1)CC[C@@]21OC(=O)N(CC(=O)N(Cc2ccc(F)cc2)[C@@H](C)C(F)(F)F)C1=O | –
– | – | – | – | – | – | – | – | CNC(=O)c1ccc(N2C(=S)N(c3ccc(C#N)c(C(F)(F)F)c3)C(=O)C2(C)C)cc1F | Active
